Experimental findings from ChEMBL document CHEMBL1149444, “Discovery of imidazo[1,2-b][1,2,4]triazines as GABA(A) alpha2/3 subtype selective agonists for the treatment of anxiety” (J Med Chem, 2006) are described below.

Each structure is given as a SMILES string.

A short description of data set [1]: Volume of distribution in rat at 1 mg/kg, iv or 1 mg/kg, po. The class given is ADME, organism-based. Conditions: in vivo, read-out: Vdss. A digest of the protocol:
(§1)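 Rat pharmacokinetics after dosing at 1 mg/kg iv and 1 mg/kg po. Plasma clearance in mL/min/kg, half-life in h and volume of distribution in L/kg.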

Data set [2] in a line: Half life in rat at 1 mg/kg, […] 1 mg/kg, po. The data set is classed as ADME, organism-based. The settings on record: in vivo. The method in brief:
as §1

Data set [3] has as its target T1, GABA-A receptor; alpha-3/beta-3/gamma-2 (Homo sapiens) (UniProt P18507+P28472+P34903). Put plainly: Efficacy against recombinant human GABAA alpha3 receptor plus beta-3-gamma-2 expressed in L(tk-) cells by whole cell patch clamp method relative to chlordiazepoxide. The class given is functional, cell-based. The method in brief:
(§2)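 Whole-cell patch clamp on L(tk-) cells stably expressing the receptor (alpha plus beta3gamma2). GABA applied at an EC20-equivalent concentration. Modulation of the current measured with increasing test concentrations. Efficacy expressed relative to the maximal chlordiazepoxide response (set at 1.00) or as a percentage.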

The target in data set [4] is T2, GABA-A receptor; alpha-2/beta-3/gamma-2 (Homo sapiens, UniProt P18507+P28472+P47869).
T2 sequence (P18507 whole entry): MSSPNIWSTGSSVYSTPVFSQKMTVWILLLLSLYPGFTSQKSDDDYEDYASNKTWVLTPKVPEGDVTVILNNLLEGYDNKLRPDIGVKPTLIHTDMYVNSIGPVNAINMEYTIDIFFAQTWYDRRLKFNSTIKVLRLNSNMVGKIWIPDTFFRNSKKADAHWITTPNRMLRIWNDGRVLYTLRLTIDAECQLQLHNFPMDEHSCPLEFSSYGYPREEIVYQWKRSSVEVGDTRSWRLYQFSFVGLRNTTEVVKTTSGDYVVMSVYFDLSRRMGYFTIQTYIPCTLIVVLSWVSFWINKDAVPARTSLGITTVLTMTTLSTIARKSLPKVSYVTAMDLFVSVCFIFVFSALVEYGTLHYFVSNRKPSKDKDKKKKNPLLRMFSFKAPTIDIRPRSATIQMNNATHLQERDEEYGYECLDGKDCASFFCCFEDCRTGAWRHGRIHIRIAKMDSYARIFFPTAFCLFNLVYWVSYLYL
T2 sequence (P28472 whole entry): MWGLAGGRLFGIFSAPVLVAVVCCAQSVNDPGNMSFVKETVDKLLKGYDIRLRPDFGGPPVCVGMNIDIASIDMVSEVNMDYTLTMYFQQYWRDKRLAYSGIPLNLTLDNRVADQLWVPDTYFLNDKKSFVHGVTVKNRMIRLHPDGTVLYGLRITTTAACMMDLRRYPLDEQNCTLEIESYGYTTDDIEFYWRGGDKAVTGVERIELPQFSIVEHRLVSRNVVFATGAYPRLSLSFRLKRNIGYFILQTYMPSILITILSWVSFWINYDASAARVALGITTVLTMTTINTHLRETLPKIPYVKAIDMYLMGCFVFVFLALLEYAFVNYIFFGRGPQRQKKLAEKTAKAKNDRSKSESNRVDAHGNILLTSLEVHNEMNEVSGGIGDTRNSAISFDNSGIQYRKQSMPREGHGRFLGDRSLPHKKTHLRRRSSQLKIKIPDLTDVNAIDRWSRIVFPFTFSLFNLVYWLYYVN
T2 sequence (P47869 whole entry): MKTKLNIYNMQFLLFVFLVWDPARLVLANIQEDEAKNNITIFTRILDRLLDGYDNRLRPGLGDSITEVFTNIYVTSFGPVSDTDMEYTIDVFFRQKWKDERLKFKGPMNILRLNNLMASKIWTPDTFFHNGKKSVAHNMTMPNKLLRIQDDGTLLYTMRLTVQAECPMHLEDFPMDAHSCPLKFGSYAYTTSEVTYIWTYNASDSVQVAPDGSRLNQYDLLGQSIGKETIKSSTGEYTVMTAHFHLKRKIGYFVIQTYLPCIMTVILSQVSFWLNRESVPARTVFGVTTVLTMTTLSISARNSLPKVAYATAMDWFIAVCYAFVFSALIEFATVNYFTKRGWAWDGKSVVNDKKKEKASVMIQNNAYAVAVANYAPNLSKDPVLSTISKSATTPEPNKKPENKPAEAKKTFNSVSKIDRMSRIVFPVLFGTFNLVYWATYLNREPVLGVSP
Kind of data set: Displacement of [3H] Ro15-1788 from recombinant human GABAA alpha2 receptor plus beta-3-gamma-2 expressed in L(tk-) cells. The data set is classed as cell-based. (Displacement assays read how much labelled ligand stays bound in the presence of the test substance.)

Data set [5] concerns the target T3, GABA-A receptor; alpha-1/beta-3/gamma-2 (Homo sapiens, UniProt P14867+P18507+P28472).
T3 sequence (P14867 whole entry): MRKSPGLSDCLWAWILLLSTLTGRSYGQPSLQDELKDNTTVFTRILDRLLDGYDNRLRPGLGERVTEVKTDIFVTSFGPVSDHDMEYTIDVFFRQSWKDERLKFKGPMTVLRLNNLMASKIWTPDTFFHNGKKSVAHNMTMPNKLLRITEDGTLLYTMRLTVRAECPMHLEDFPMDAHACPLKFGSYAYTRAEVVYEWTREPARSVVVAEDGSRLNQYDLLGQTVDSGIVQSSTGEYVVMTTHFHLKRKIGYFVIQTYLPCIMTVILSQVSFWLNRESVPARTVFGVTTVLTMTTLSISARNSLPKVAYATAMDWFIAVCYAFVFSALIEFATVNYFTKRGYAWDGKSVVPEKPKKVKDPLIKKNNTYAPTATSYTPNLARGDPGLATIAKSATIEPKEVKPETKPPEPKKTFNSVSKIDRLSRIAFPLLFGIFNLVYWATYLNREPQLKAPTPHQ
T3 sequence (P18507 whole entry): T2 sequence (P18507 whole entry)
T3 sequence (P28472 whole entry): T2 sequence (P28472 whole entry)
Put plainly: Displacement of [3H]Ro 15-1788 from recombinant human GABAA alpha-1 receptor plus beta3gamma2 expressed in L(tk-) cells. The data set is classed as cell-based.

The nature of data set [6]: Plasma clearance in rat at 1 mg/kg, iv or 1 mg/kg, po. The data set is classed as ADME, organism-based. The method in brief:
as §1

Data set [7] addresses T4, GABA-A receptor; alpha-1/beta-3/gamma-2 (Homo sapiens) (UniProt P14867+P18507+P28472). Put plainly: Efficacy against recombinant human GABAA alpha1 receptor plus beta3gamma2 expressed in L(tk-) cells by whole cell patch clamp method relative to chlordiazepoxide. The class given is functional, cell-based. The method in brief: as §2
(In patch-clamp work, channel activity is measured electrically.)

Data set [8] in a line: Oral bioavailability in rat at 1 mg/kg, iv or 1 mg/kg, po. The data set is classed as ADME, organism-based. The settings on record: in vivo. A digest of the protocol:
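Pharmacokinetics in rat, dog or rhesus after 1 mg/kg iv and 1 mg/kg po dosing. Plasma clearance (mL/min/kg), half-life (h), volume of distribution (L/kg) and oral bioavailability (%) were derived.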

Data set [9] concerns the target T4, GABA-A receptor; alpha-1/beta-3/gamma-2 (Homo sapiens). Put plainly: Efficacy against recombinant human GABAA alpha-1 receptor plus beta3gamma2 expressed in L(tk-) cells by whole cell patch clamp method. The data set is classed as functional, cell-based. The method in brief: as §2
The target is the same in data set [10]. Kind of data set: Efficacy against recombinant human GABAA alpha1 receptor plus beta-3-gamma-2 expressed in L(tk-) cells by modulation of chloride ion flux relative to chlordiazepoxide. The data set is classed as functional, cell-based. A digest of the protocol: (§3)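 Same L(tk-) lines expressing beta3gamma2 with alpha1 or alpha3. 36Cl ion flux evoked by an EC20-equivalent concentration of GABA, measured in the presence of about 1000 x Ki of test compound. Efficacy expressed relative to the maximal chlordiazepoxide response (1.00). Mean of at least seven independent experiments.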

Data set [11] concerns the target T1, GABA-A receptor; alpha-3/beta-3/gamma-2 (Homo sapiens). Kind of data set: Efficacy against recombinant human GABAA alpha-3 receptor plus beta3gamma2 expressed in L(tk-) cells by modulation of chloride ion flux relative to chlordiazepoxide. The class given is functional, cell-based. A digest of the protocol: as §3

As a reminder, the half-life is the time needed for the level to fall by half in the phase considered. As a reminder, the Ki is a dissociation constant, usually derived from enzyme kinetics or from competition with a known ligand. By bioavailability is commonly meant dose-corrected exposure relative to a reference, in per cent. A high value points to good availability. `CC(C)(O)c1cnn2c(-c3ccc(F)c(-c4c(F)cc(F)cc4C#N)c3)cnc2n1`: in [1], the Vd was 5.8 L/kg. The compound further gave a half-life in [2] of 69 h. Also, the results for the Efficacy in data set [3] and in data set [7] were 37% and 0%, respectively. The Ki in [4] came to 1 nM; in [5] it was 0.15 nM. The clearance in [6] turned out to be 1 mL/min/kg. The same compound had a bioavailability in data set [8] of 64%.

On to `N#Cc1cc(F)ccc1-c1cc(-c2cnc3nc(C(F)(F)F)cnn23)ccc1F`, for which the Efficacy in [9] was -13%; in data set [3], -6%. Besides, the Ki in data set [4] was found to be 0.8 nM; in data set [5], 0.25 nM.

Turning to `N#Cc1cc(F)ccc1-c1cc(-c2cnc3nc(C(F)(F)F)ccn23)ccc1F`, the Efficacy was 25% in [3] and -3% in [7]. In addition, the Ki in [4] was found to be 0.73 nM.

For the compound `CC(C)(O)c1ccn2c(-c3ccc(F)c(-c4cccnc4)c3)cnc2n1`, in data set [4], the Ki came to 4 nM. Also, in [7], the Efficacy was found to be 6%.

In the case of `CN1C(=O)CN=C(c2ccccc2)c2cc(Cl)ccc21`, the Efficacy in data set [3] was found to be 80%; in data set [7], 93%.

In the case of `Cc1cnn2c(-c3cccc(-c4ccccc4C#N)c3)cnc2c1`, the Efficacy in [10] was -20%; in data set [11] it was 26%. The inhibition constant (Ki) in [4] is 19 nM; in data set [5] it was 13 nM.

In the case of `Cc1cnn2c(-c3cccc(-c4ccccc4C#N)c3)cnc2n1`, the Efficacy in data set [9] was -21%; in data set [3], 34%. Also, the Ki in data set [4] amounted to 1.2 nM; in data set [5], 1.5 nM.

Take `Cc1ccn2c(-c3cccc(-c4ccccc4C#N)c3)cnc2n1`: the Efficacy in data set [3] is 69%; in data set [7], 7%. For the same compound, the Ki in data set [4] and in data set [5] was 0.4 nM throughout.

`Cc1ccn2c(-c3cccc(-c4ccccc4C#N)c3)cnc2c1`: the Efficacy in data set [9] was -10%; in [3], 55%. Besides, the Ki in data set [4] amounted to 3.7 nM.

Turning to `CC(C)(O)c1cnn2c(-c3ccc(F)c(-c4ccc(F)cc4C#N)c3)cnc2n1`, the Vd in [1] turned out to be 3.4 L/kg. For the same compound, the Efficacy is -15% in data set [9] and 43% in data set [3]. The half-life in data set [2] was 38 h. Moreover, the Ki in [4] amounted to 2.1 nM; in data set [5] it was 1.2 nM. In data set [6], the clearance was 1.1 mL/min/kg.

As to `CCO/N=C(\C)c1ccc2c(c1)ncn2-c1cccc(-c2cccnc2)c1`, the Efficacy stood at 99% in data set [3] and 40% in data set [7]. Also, the figures for the Ki in data set [4] and in [5] were 14 nM and 2 nM, respectively.
